# Reference: ChEMBL document CHEMBL4680238, “Novel octapeptide-DTX prodrugs targeting MMP-7 as effective agents for the treatment of colorectal cancer with lower systemic toxicity” (Eur J Med Chem, 2020)
# Residues, ends and D or L forms follow the SMILES beside them. *: point of attachment. X2 = CC(=O)O[C@@]12CO[C@@H]1C[C@H](O)[C@@]1(C)C(=O)[C@H](O)C3=C(C)[C@@H](OC(=O)[C@H](OC(=O)OCc4ccc(N*)cc4)[C@@H](NC(=O)OC(C)(C)C(F)(F)F)c4ccccc4)C[C@@](O)([C@@H](OC(=O)c4cccc(F)c4)[C@H]21)C3(C)C
# Legend:
# CCD-18Co = assay: Cytotoxicity against human CCD-18Co cells assessed as reduction in cell viability after 72 hrs by MTT assay; assay type: cell-based
# In short: (§1)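 Cells seeded at 5000/well and precultured 1 day. HCT116 grown in McCoy's 5A + 10% FBS; SW620 and HEK293 in DMEM + 10% FBS; CCD18Co in DMEM + 15% FBS. Compounds from 0.1 M DMSO stocks were tested at 10^-10 to 10^-4 mol/L in sixplicate: HCT116 and HEK293 for 48 h, SW620 and CCD18Co for 72 h, at 37 °C, 5% CO2. MTT (5 mg/mL) added for 4 h, then A570 read; IC50 estimated.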
# [1] = Toxicity in BALB/c nude mouse xenografted with human HCT-116 cells assessed as necrosis in liver at 5 mg/kg, ip administered once for every 7 days for 14 days by H and E staining based assay; assay type: organism-based; conditions: in vivo, 336 h, time 14 day
# In short: (§2)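 At the end of the 14-day ip xenograft study (HCT116, BALB/c nude), heart and liver were collected from vehicle and molar-equivalent dose groups. Tissues fixed in 10% formalin in PBS and stained with H&E. Liver examined at 400×, heart at 100×.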
# [2] = Toxicity in BALB/c nude mouse xenografted with human HCT-116 cells assessed as reduction in body weight at 5 mg/kg, ip administered once for every 7 days for 14 days relative to control; assay type: organism-based; set-up: scale not given: the % may be the effect or the level left; conditions: in vivo, 336 h, time 14 day
# In short: (§3)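 HCT116 s.c. xenografts in male BALB/c nude mice, n = 6 per group. Dosing was ip once every 7 days for 2 weeks in DMSO/castor oil/ethanol/saline; vehicle controls got solvent. Body weight recorded every other day or every three days. Weight loss taken at day 14. Mean ± SD.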
# HCT-116 [3] = assay: Antitumour activity against human HCT-116 cells xenografted in BALB/c nude mouse assessed as tumour growth inhibition at 5 mg/kg, ip administered once for every 7 days for 14 days relative to control; assay type: functional; conditions: HCT-116, ip, 336 h, time 14 day, read-out: TGI
# In short: (§4)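 Male BALB/c nude mice received s.c. HCT116 cells (2 × 10^6 in 0.2 mL PBS). Once tumours reached 100-200 mm3, mice were randomized into groups of six. Dosing was ip, 0.1 mL/10 g, once every 7 days, in DMSO 0.5%/castor oil 5%/ethanol 5%/saline 89.5%; vehicle controls got solvent. Caliper volume V = L×W²×0.52 read every 2-3 days. Tumours excised and weighed on day 14.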
# HCT-116 [4] = assay: Cytotoxicity against human HCT-116 cells assessed as reduction in cell viability after 48 hrs by MTT assay; assay type: functional, cell-based; conditions: HCT-116, 48 h; in short: as §1
# SW-620 = assay: Cytotoxicity against human SW-620 cells assessed as reduction in cell viability after 72 hrs by MTT assay; assay type: functional, cell-based; conditions: SW-620, 72 h; in short: as §1
# [5] = Toxicity in BALB/c nude mouse xenografted with human HCT-116 cells assessed as disordered myocardial fiber in heart at 5 mg/kg, ip administered once for every 7 days for 14 days by H and E staining based assay; assay type: organism-based; conditions: in vivo, 336 h, time 14 day; in short: as §2
# [6] = Toxicity in BALB/c nude mouse xenografted with human HCT-116 cells assessed as inflammatory cell invasion in heart at 5 mg/kg, ip administered once for every 7 days for 14 days by H and E staining based assay; assay type: organism-based; conditions: in vivo, 336 h, time 14 day; in short: as §2
# HEK293 = assay: Cytotoxicity against HEK293 cells assessed as reduction in cell viability after 48 hrs by MTT assay; assay type: cell-based; conditions: Homo sapiens, HEK293, 48 h; in short: as §1
# [7] = Half life in Sprague-Dawley rat plasma t 50 ug/ml up to 72 hrs by RP-HPLC analysis; assay type: ADME, cell-free; conditions: dose 50 µg/ml
# HCT-116 [8] = assay: Antitumour activity against human HCT-116 cells xenografted in BALB/c nude mouse assessed as tumour growth inhibition at 5.55 mg/kg, ip administered once for every 7 days for 14 days relative to control; assay type: functional; conditions: HCT-116, ip, 336 h, time 14 day, read-out: TGI; in short: as §4
# HCT-116 [9] = assay: Antitumour activity against human HCT-116 cells xenografted in BALB/c nude mouse assessed as tumour growth inhibition at 22.2 mg/kg, ip administered once for every 7 days for 14 days relative to control; assay type: functional; conditions: HCT-116, ip, 336 h, time 14 day, read-out: TGI; in short: as §4
# [10] = Toxicity in BALB/c nude mouse xenografted with human HCT-116 cells assessed as necrosis in liver at 11.17 mg/kg, ip administered once for every 7 days for 14 days by H and E staining based assay; assay type: organism-based; conditions: in vivo, 336 h, time 14 day; in short: as §2
# [11] = Toxicity in BALB/c nude mouse xenografted with human HCT-116 cells assessed as reduction in body weight at 5.5 mg/kg, ip administered once for every 7 days for 14 days relative to control; assay type: organism-based; set-up: scale not given: the % may be the effect or the level left; conditions: in vivo, 336 h, time 14 day
# In short: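 HCT116 cells (2 × 10^6 in 0.2 mL PBS) inoculated subcutaneously into male BALB/c nude mice; at mean tumor volume 100-200 mm3, randomized, six mice per group. Dosed intraperitoneally once every 7 days in DMSO (0.5%)/castor oil (5%)/ethanol (5%)/saline (89.5%), 0.1 mL per 10 g; vehicle controls received solvent. Body weight monitored every other day or three days; mice weighed on day 14.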
# [12] = Toxicity in BALB/c nude mouse xenografted with human HCT-116 cells assessed as concentrated nucleus in liver at 11.17 mg/kg, ip administered once for every 7 days for 14 days by H and E staining based assay; assay type: organism-based; conditions: in vivo, 336 h, time 14 day; in short: as §2
# [13] = Toxicity in BALB/c nude mouse xenografted with human HCT-116 cells assessed as disordered myocardial fiber in heart at 11.17 mg/kg, ip administered once for every 7 days for 14 days by H and E staining based assay; assay type: organism-based; conditions: in vivo, 336 h, time 14 day; in short: as §2
# [14] = Half life of compound in PBS buffer at pH 7.4 at 50 ug/ml up to 72 hrs by RP-HPLC analysis; assay type: physicochemical; conditions: dose 50 µg/ml
# HCT-116 [15] = assay: Antitumour activity against human HCT-116 cells xenografted in BALB/c nude mouse assessed as tumour growth inhibition at 11.1 mg/kg, ip administered once for every 7 days for 14 days relative to control; assay type: functional; conditions: HCT-116, ip, 336 h, time 14 day, read-out: TGI; in short: as §4
# [16] = Toxicity in BALB/c nude mouse xenografted with human HCT-116 cells assessed as inflammatory cell invasion in heart at 11.17 mg/kg, ip administered once for every 7 days for 14 days by H and E staining based assay; assay type: organism-based; conditions: in vivo, 336 h, time 14 day; in short: as §2
# [17] = Toxicity in BALB/c nude mouse xenografted with human HCT-116 cells assessed as reduction in body weight at 11.1 mg/kg, ip administered once for every 7 days for 14 days relative to control; assay type: organism-based; set-up: scale not given: the % may be the effect or the level left; conditions: in vivo, 336 h, time 14 day; in short: as §3
# HCT-116 [18] = assay: Antitumour activity against human HCT-116 cells xenografted in ip dosed BALB/c nude mouse assessed as tumour growth inhibition administered once for every 7 days for 14 days; assay type: functional, organism-based; conditions: time 14.0 day; in short: as §4
# [19] = Toxicity in BALB/c nude mouse xenografted with human HCT-116 cells assessed as reduction in body weight at 22.2 mg/kg, ip administered once for every 7 days for 14 days relative to control; assay type: organism-based; set-up: scale not given: the % may be the effect or the level left; conditions: in vivo, 336 h, time 14 day; in short: as §3
smiles,measurement,setting,value
CC(=O)O[C@@]12CO[C@@H]1C[C@H](O)[C@@]1(C)C(=O)[C@H](O)C3=C(C)[C@@H](OC(=O)[C@H](O)[C@@H](NC(=O)OC(C)(C)C(F)(F)F)c4ccccc4)C[C@@](O)([C@@H](OC(=O)c4cccc(F)c4)[C@H]21)C3(C)C,IC50,CCD-18Co,17100 nM
same,Activity,[1],Toxic
same,Activity,[2],9.5%
same,inhibition in vivo at 5 mg/kg,HCT-116 [3],41.9%
same,IC50,HCT-116 [4],0.1 nM
same,IC50,SW-620,280 nM
same,Activity,[5],Toxic
same,Activity,[6],Toxic
same,IC50,HEK293,360 nM
CC[C@H](C)[C@H](NC(=O)CNC(=O)[C@H](CCC(N)=O)NC(=O)[C@@H]1CCCN1C(=O)CNC(C)=O)C(=O)N[C@@H](C)C(=O)N[C@@H](CCSC)C(=O)N[C@@H](CCC(N)=O)C(=O)N[C@@H](CC(C)C)C(=O)Nc1ccc(COC(=O)O[C@@H](C(=O)O[C@H]2C[C@@]3(O)[C@@H](OC(=O)c4cccc(F)c4)[C@@H]4[C@]5(OC(C)=O)CO[C@@H]5C[C@H](O)[C@@]4(C)C(=O)[C@H](O)C(=C2C)C3(C)C)[C@@H](NC(=O)OC(C)(C)C(F)(F)F)c2ccccc2)cc1 (Ac-GPQGIAMQL-X2),half-life at 50 ug/ml,[7],43.8 h
same,IC50,CCD-18Co,> 200000 nM
same,inhibition in vivo at 5.55 mg/kg,HCT-116 [8],30.5%
same,inhibition in vivo at 22.2 mg/kg,HCT-116 [9],46.3%
same,Activity,[10],Non-Toxic
same,IC50,HCT-116 [4],2.8 nM
same,IC50,SW-620,6590 nM
same,Activity,[11],4.6%
same,Activity,[12],Non-Toxic
same,Activity,[13],Non-Toxic
same,half-life at 50 ug/ml,[14],> 72 h
same,inhibition in vivo at 11.1 mg/kg,HCT-116 [15],35.2%
same,Activity,[16],Non-Toxic
same,Activity,[17],8.5%
same,TGI,HCT-116 [18],Dose-dependent effect
same,Activity,[19],8.7%
same,IC50,HEK293,86800 nM
